Screening results from PubChem.
Xi reactivation – activators of X-chromosome reactivation in mouse fibroblasts. activation, % at 7.58 µM. actives 0.055% (n = 360,000). XiGFP mouse fibroblasts, % GFP-positive cells imaging, 3 d; cells co-treated with 5-aza-dC sensitizer; scaled so ellipticine positive control = 100%;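 active = mean normalized replicate activation at least 10% and every replicate at or above 10%; inconclusive = only one of the two criteria met; inactive = mean below 10% and not all replicates reach 10%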;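 note: 0% = median of on-plate neutral control wells and 100% = ellipticine 6 µM median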
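Material: XiGFP fibroblasts, SV40-immortalized. Buffer or medium: DMEM plus 5-aza-dC sensitizer. Compound: single concentration per compound, delivered by pin transfer. Times: 3 days compound exposure. Controls: ellipticine 6 µM.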
SIRT5 block – blocks human SIRT5 desuccinylation of peptide; Q9NXA8; actives 1.1% (n = 330,000); inhibition, % at 15 µM; Purified SirT5, succinyl-peptide AMC, trypsin-coupled fluorescence; AID 652115; in the data active = inhibition above about 15%; inconclusive = no clear call, values can overlap the other calls
Target sequence (Q9NXA8 whole entry, looked up): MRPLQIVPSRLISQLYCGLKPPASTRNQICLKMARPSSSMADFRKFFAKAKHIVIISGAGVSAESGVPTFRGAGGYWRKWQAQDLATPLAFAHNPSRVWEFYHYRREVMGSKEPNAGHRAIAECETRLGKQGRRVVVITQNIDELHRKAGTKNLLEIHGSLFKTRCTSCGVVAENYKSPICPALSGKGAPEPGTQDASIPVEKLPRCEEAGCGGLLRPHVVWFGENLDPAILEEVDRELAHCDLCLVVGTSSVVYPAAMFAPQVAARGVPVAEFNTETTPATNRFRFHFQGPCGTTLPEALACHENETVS
ARNT-TACC3 inh – disrupts binding between human ARNT and TACC3 | Q9Y6A5 | inhibition, % at 9.99 µM | AlphaScreen His-ARNT PAS-B/GST-TACC3 binding, luminescence; TACC3 fragment carries E629A point mutation | actives 0.66% (n = 390,000) | AID 623870;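 active = mean inhibition of replicates at least 50% and at least half of replicates each reaching 50%; inconclusive = half or more replicates reach 50% but mean below 50%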;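 note: 0% = complete ARNT plus TACC3 wells and 100% = ARNT alone without TACC3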
FGF22 binding – FGF22 (human) thermal shift binding; activity (Tm shift, normalised), % at 9.99 µM; AID 651658; actives 1.5% (n = 340,000); Q9HCT0; recombinant FGF22 thermal shift, SYPRO orange fluorescence; percent of sucrose octasulfate shift, DMSO zero;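 active = mean Tm shift, scaled 0 neutral to 100 positive control, at about 1.3% or above, every replicate too, limit read from the data; inconclusive = no clear call, values can overlap the other calls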
Target sequence (Q9HCT0 whole entry, looked up): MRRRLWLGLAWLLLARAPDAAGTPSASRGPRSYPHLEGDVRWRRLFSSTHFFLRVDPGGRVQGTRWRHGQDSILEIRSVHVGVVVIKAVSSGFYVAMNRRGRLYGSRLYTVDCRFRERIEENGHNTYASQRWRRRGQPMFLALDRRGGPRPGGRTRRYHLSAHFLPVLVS
FN deposit inh – fibronectin deposition inhibition. AH1F fibroblasts, Alexa488-fibronectin deposition fluorescence, overnight. inhibition, % at 12.6 µM. actives 0.086% (n = 350,000). AID 743247;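 active = mean inhibition across replicates of 30% or more, regardless of how many single replicates reach that level; inconclusive = mean under 30% yet at least half of replicates reach 30%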;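 note: positive control wells lacked labelled fibronectin entirely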
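Assay system: AH1F fibroblasts assembling fluorescent fibronectin matrix; Amount: 10000 AH1F cells per well; Buffer or medium: DMEM, 2% serum; Probe or stimulus: Alexa488-fibronectin, 24 nM final in well; Doses: single compound dose, delivered by pin transfer; Incubation: 1 h adhesion, overnight exposure; Measured by: fluorescence 485/525 nm; Read-out: fibronectin deposition inhibition.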
DENV2 CPE – protects cells from dengue virus 2 cytopathic effect | DENV2-infected cells, cytopathic effect rescue, plate reader | actives 1.7% (n = 350,000) | CPE inhibition, % at 9.99 µM; in the data active = CPE inhibition above about 20%, passing the limit was not always enough; inconclusive = no clear call, values can overlap the other calls; tested in BHK-21 cells;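 note: 0% = median of neutral control wells and 100% = median of positive control wells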
* hit, by the source's call; u = inconclusive; x = no result given; ! = a repeat was not active. Hits are enriched below; roughly 3.8% of the tested compounds scored in any of these assays.

SMILES | Xi reactivation | SIRT5 block | ARNT-TACC3 inh | FGF22 binding | FN deposit inh | DENV2 CPE
CCCN1C[C@@H](C)[C@H](OC)CN(C)C(=O)c2cc(NC(=O)c3cnccn3)ccc2OC[C@H]1C | 0 | 17* | -3 | 0 | -6 | 1
CCC(=O)N1C[C@@H](C)[C@H](OC)CN(C)C(=O)c2cc(NC(=O)c3ccccc3)ccc2OC[C@H]1C | 0 | 0 | -7 | 0 | -4 | -1
CO[C@H]1CN(C)C(=O)c2ccc(NC(=O)c3ccccc3F)cc2OC[C@@H](C)NC[C@@H]1C | 0 | -9 | -3 | 0 | 8 | -4
C[C@H]1CN([C@@H](C)CO)S(=O)(=O)c2ccc(C#Cc3cccc(F)c3)cc2O[C@H]1CN(C)S(=O)(=O)c1ccccc1F | 1 | 42* | -6 | 0 | 5 | 0
CCCC#Cc1ccc2c(c1)O[C@H](CN(C)Cc1cccnc1)[C@@H](C)CN([C@@H](C)CO)S2(=O)=O | 0 | 5 | 36 | 0 | -5 | 25*
Cc1cc(/C=C2/SC(=S)N(c3cccc(Cl)c3)C2=O)c(C)n1-c1cccnc1 | x | x | 7 | x | -2 | x
C[C@H]1CN([C@@H](C)CO)C(=O)c2cccc(NC(=O)Nc3ccc(C(F)(F)F)cc3)c2O[C@H]1CN(C)Cc1ccc(Cl)c(Cl)c1 | -1 | 9 | 7 | 1 | x | 2
COc1ccc(/C=C/C(=O)OCC(=O)NCC2CCCO2)cc1 (stereo not given) | 0 | 3 | x | 44* | 3 | -12
COc1cccc(-c2ccc(C3[C@@H]4CN(S(=O)(=O)c5cn(C)cn5)C[C@H]3N4)cc2)c1 (stereo not given in full) | 0 | x | x | 0 | -3 | 131*!
Cn1c(-c2csc(-c3ccccc3)n2)n[nH]c1=S | 0 | 0 | -12 | 44* | -5 | 11
COc1ccc2c3c([nH]c2c1)[C@H](CO)N(C(=O)Nc1ccc(F)cc1)CC31CN(C(=O)Cc2ccccc2)C1 | 0 | x | x | x | x | x
C[C@H](CO)N1C[C@H](C)[C@H](CN(C)C(=O)c2cccc(F)c2)Oc2cc(-c3ccncc3)ccc2S1(=O)=O | 0 | -6 | x | 0 | -1 | -1
C[C@H]1CCCCO[C@H](CN(C)S(=O)(=O)c2ccc(Cl)cc2)[C@@H](C)CN([C@@H](C)CO)C(=O)c2cc(NS(=O)(=O)c3ccc(F)cc3)ccc2O1 | 0 | 23* | -18 | 0 | -7 | 0
CC1(C(=O)NS(=O)(=O)c2cccc(Cl)c2)CCN1C(=O)COc1ccc(Cl)cc1 (stereo not given) | 0 | -4 | x | 1 | -6 | 86*
COCC(=O)N(C)C[C@@H]1Oc2cc(C#CCN(C)C)ccc2S(=O)(=O)N([C@@H](C)CO)C[C@H]1C | 0 | -5 | -2 | 0 | -13 | -10
Cn1c(=S)[nH]c(=O)c2ncc(=O)[nH]c21 | 0 | 1 | x | 44* | -1 | x
COC(=O)[C@H]1[C@H](CO)[C@H]2Cn3c(cccc3=O)[C@H]2N1C(=O)C1CCCC1 | 0 | -4 | x | x | 0 | 15
Cc1ccc(S(=O)(=O)N(C)C[C@H]2Oc3c(NC(=O)Nc4ccccc4)cccc3C(=O)N([C@@H](C)CO)C[C@H]2C)cc1 | 0 | x | x | -1 | x | 4
O=C(Nc1ccc([N+](=O)[O-])cc1)N1CCc2ccccc2C1 | 0 | -5 | -1 | 0 | -6 | 23*
COCc1[nH][nH]c(=O)c1C=Nc1ccccc1 | x | x | x | x | -1 | x
C[C@H](CO)N1C[C@H](C)[C@H](CN(C)Cc2ccc(Cl)c(Cl)c2)Oc2ccc(NC(=O)CCCCCC(=O)Nc3ccccc3N)cc2C1=O | 0 | 24* | 20 | 0 | x | -3
Cc1ccccc1OCC(=O)OCC(=O)NCCNC(=O)COC(=O)COc1ccccc1C | 0 | 0 | 4 | 0 | 7 | 44*
CCOC(=O)/C(=C/C=C1\Sc2cc(C)c(C)cc2N1CC)C(C)=O | 17* | -4 | 3 | 0 | -93 | x
O=C(NC[C@H]1[C@@H](c2ccccc2)[C@@H](CO)N1C(=O)Cc1cccnc1)C1CCC1 | 0 | x | -2 | x | x | 26
O=C(C[C@@H]1C[C@H]2c3cc(NC(=O)c4ccc5c(c4)OCO5)ccc3O[C@H]2[C@@H](CO)O1)NCc1cccnc1 | 0 | -1 | 8 | 0 | x | 2
CN(Cc1ccccc1)c1ccc(C(CC(N)=O)NC(=O)Cc2cccc3ccccc23)cc1[N+](=O)[O-] (stereo not given) | 0 | 12 | 7 | 0 | 4 | -4
